In ChEMBL document CHEMBL2440088, “A synthetic compound, 4-acetyl-3-methyl-6-(3,4,5-trimethoxyphenyl)pyrano[3,4-c]pyran-1,8-dione, ameliorates ovalbumin-induced asthma” (Bioorg Med Chem, 2013):
The source made the active and inactive calls. No cut-off for these calls is given here.

Columns and labels:
Mus musculus [1] = test: Antiinflammatory activity in ovalbumin-sensitized Balb/c mouse asthma model model assessed as reduction of goblet cell hyperplasia in lungs at 1 mg/kg, po by PAS staining; type: functional, organism-based; set-up: dose 1 mg/kg
Procedure, shortened: (§1)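 Male Balb/c mice, 6 weeks old and 20-25 g, n = 6 per group, were sensitized ip on days 0 and 14 with 100 μg OVA precipitated with 20 mg aluminum hydroxide in 200 μl PBS. They were challenged intranasally with 1% OVA in 50 μl PBS on days 15, 17, 19, 21, 23 and 25, and sacrificed on day 27.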

Mus musculus [2] = test: Antiinflammatory activity in ovalbumin-sensitized Balb/c mouse asthma model model assessed as reduction of eosinophils, neutrophils, lymphocytes, and macrophages level in BAL fluid at 1 mg/kg, po; type: functional, organism-based; set-up: dose 1 mg/kg; procedure, shortened: as §1
Mus musculus [3] = test: Antiinflammatory activity in ovalbumin-sensitized Balb/c mouse asthma model model assessed as reduction in methacholine-induced airway hyperresponsiveness at 1 mg/kg, po; type: functional, organism-based; set-up: dose 1 mg/kg
Procedure, shortened: (§2)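 AHR was read in OVA-sensitized/challenged Balb/c mice (n = 6 per group) 24 h after the final allergen challenge, by barometric whole-body plethysmography. A 3 min baseline came first, then inhalation of methacholine at 50 or 100 mg ml⁻¹, with the read-out as enhanced pause (Penh).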

Mus musculus [4] = test: Antiinflammatory activity in ovalbumin-sensitized Balb/c mouse asthma model model assessed as reduction of airway smooth muscle thickness in lungs at 10 mg/kg, ip by IHC staining; type: functional, organism-based; set-up: dose 10 mg/kg; settings: Muscle tissue; procedure, shortened: as §1
Mus musculus [5] = test: Antiinflammatory activity in ovalbumin-sensitized Balb/c mouse asthma model model assessed as reduction of goblet cell hyperplasia in lungs at 10 mg/kg, ip by PAS staining; type: functional, organism-based; set-up: dose 10 mg/kg; procedure, shortened: as §1
Mus musculus [6] = test: Antiinflammatory activity in ovalbumin-sensitized Balb/c mouse asthma model model assessed as reduction of eosinophils infiltration in lungs at 10 mg/kg, ip by hematoxylin and eosin staining; type: functional, organism-based; set-up: dose 10 mg/kg; procedure, shortened: as §1
Mus musculus [7] = test: Antiinflammatory activity in ovalbumin-sensitized Balb/c mouse asthma model model assessed as reduction of eosinophils, neutrophils, lymphocytes, and macrophages level in BAL fluid at 10 mg/kg, ip; type: functional, organism-based; set-up: dose 10 mg/kg; procedure, shortened: as §1
Mus musculus [8] = test: Antiinflammatory activity in ovalbumin-sensitized Balb/c mouse asthma model model assessed as reduction in IgE level in serum at 10 mg/kg, ip after 48 hrs of last dose by ELISA; type: functional, organism-based; set-up: dose 10 mg/kg; procedure, shortened: as §1
Mus musculus [9] = test: Antiinflammatory activity in ovalbumin-sensitized Balb/c mouse asthma model model assessed as reduction in methacholine-induced airway hyperresponsiveness at 10 mg/kg, ip; type: functional, organism-based; set-up: dose 10 mg/kg; procedure, shortened: as §2
[10] = target: T1, Signal transducer and activator of transcription 6 (Homo sapiens) (UniProt P42226); test: Inhibition of TNFalpha/IL4/IL1-beta-induced STAT6 phosphorylation in human A549 cells at 50 uM after 15 mins by Western blotting analysis; type: cell-based; settings: in the assay text read “after 1 hr” for “after 15 mins”
T1 sequence (whole entry): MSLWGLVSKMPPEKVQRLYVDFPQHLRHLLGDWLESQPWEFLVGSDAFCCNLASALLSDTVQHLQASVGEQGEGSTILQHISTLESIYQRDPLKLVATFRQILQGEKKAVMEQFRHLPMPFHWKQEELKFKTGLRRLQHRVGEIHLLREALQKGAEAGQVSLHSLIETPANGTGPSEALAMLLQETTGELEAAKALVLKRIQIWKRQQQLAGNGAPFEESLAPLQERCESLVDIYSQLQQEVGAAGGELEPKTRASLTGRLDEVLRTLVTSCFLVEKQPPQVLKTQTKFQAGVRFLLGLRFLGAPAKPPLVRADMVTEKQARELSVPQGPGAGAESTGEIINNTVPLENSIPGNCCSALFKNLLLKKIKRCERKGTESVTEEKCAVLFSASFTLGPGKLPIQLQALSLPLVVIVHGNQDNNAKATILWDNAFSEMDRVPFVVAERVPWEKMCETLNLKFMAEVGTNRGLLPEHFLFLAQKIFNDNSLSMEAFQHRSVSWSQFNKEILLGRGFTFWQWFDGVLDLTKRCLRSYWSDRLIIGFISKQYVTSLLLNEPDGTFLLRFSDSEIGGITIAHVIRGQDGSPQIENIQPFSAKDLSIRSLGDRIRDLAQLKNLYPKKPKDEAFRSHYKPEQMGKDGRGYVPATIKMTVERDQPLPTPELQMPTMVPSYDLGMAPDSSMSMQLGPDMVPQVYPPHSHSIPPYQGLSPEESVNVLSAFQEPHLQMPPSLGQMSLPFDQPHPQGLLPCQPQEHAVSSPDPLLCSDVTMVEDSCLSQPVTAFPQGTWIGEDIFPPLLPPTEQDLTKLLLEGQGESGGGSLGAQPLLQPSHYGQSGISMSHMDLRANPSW
Procedure, shortened: (§3)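 Nuclear extracts were western blotted for p65 or phospho-STAT6, with bands normalized to PCNA by densitometry over three experiments.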

[11] = target: Transcription factor p65 (Homo sapiens) (UniProt Q04206); test: Inhibition of TNFalpha/IL4/IL1-beta-induced NFkappaB p65 nuclear translocation in human A549 cells at 50 uM after 15 mins by Western blotting analysis; type: cell-based; settings: in the assay text read “after 1 hr” for “after 15 mins”; procedure, shortened: as §3
A549 [12] = test: Inhibition of TNFalpha/IL4/IL1-beta-induced CCL11 secretion in human A549 cells at 5 uM treated 1 hr before TNFalpha/IL4/IL1-beta stimulation measured after 24 hrs by ELISA; type: functional
Procedure, shortened: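 Confluent A549 cells were held in serum-free RPMI for 24 h, pretreated 1 h with 0-50 μM, then stimulated with IL-1β (10 ng ml⁻¹), TNF-α (100 ng ml⁻¹) and IL-4 (100 ng ml⁻¹) for 24 h. Eotaxin in the supernatant was measured by ELISA; three independent experiments were run.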

A549 [13] = test: Cytotoxicity against human A549 cells assessed as cell viability at 50 uM after 24 hrs by MTS assay; type: cell-based; settings: a549, 24 h
Procedure, shortened: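 A549 cells were seeded at 2×10⁴ cells per well and grown 24 h at 37 °C, then exposed to 0, 5, 10 or 50 μM for 24 h. MTS reagent was added for a further 4 h and absorbance read at 490 nm; assays were run in triplicate.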

Transcription factor p65 (Homo sapiens), sequence (Q04206 whole entry): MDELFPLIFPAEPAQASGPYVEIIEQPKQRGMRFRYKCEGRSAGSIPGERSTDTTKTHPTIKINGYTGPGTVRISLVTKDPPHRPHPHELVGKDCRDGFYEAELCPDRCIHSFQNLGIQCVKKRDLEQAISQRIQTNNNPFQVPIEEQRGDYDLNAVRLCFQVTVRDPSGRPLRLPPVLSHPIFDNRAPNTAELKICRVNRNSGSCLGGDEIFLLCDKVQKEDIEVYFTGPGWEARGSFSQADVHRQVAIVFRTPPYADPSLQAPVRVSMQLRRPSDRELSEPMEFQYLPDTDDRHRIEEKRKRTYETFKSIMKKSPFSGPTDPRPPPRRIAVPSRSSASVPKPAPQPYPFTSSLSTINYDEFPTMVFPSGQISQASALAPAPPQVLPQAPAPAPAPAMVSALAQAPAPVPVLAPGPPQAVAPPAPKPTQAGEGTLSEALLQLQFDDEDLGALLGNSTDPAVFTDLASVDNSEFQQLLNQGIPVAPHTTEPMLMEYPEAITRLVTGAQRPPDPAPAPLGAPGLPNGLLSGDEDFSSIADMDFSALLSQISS

Compound | Activity (Mus musculus [1]) | Activity (Mus musculus [2]) | Activity (Mus musculus [3]) | Activity (Mus musculus [4]) | Activity (Mus musculus [5]) | Activity (Mus musculus [6]) | Activity (Mus musculus [7]) | Activity (Mus musculus [8]) | Activity (Mus musculus [9]) | inhibition [10] | inhibition [11] | inhibition at 5 µM (A549 [12]) [%] | Activity (A549 [13])
C[C@@H]1C[C@H]2[C@@H]3CCC4=CC(=O)C=C[C@]4(C)[C@@]3(F)[C@@H](O)C[C@]2(C)[C@@]1(O)C(=O)CO | Active | Active | Active |  |  |  |  |  |  |  |  |  | 
COc1cc(-c2cc3c(C(C)=O)c(C)oc(=O)c3c(=O)o2)cc(OC)c1OC |  |  |  | Active | Active | Active | Active | Active | Active | Active | inactive | 75 | Non-toxic
